From PMC4477344 (Diabetes, 2015)
Where no end group is shown, it is not given here.

Key:
Dpp4 = conditions: cited from earlier work
[1] = tested on: diet-induced obese (DIO) mice; test: GLP-1; type: in vivo, C57BL/6J male mice; conditions: continuous infusion for up to 16 weeks
How it was run: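 Mice were started on high-fat diet at 6–10 weeks of age and fed it for 7–22 weeks. At 13–28 weeks of age they were randomized by body weight and given osmotic minipumps delivering vehicle (0.154 mol/L NaCl/0.2% human serum albumin) or test compound at 50–70 nmol/kg/day for […]. Body weight was recorded weekly and food intake twice weekly. Fat and lean mass were measured by DXA at week 15. n = 6 per group.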

Substance	time of cleavage in vivo by Dpp4 to GLP-1(9-36)amide (Dpp4) [min]	adverse effects [1]
GLP-1(7-36)amide	1 to 2	
LVKGR-NH2 [GLP-1(32-36)amide]		No adverse effects
